Measurements reported in ChEMBL document CHEMBL1145100, “Structure-activity relationship of imidazo[1,2-a]pyridines as ligands for detecting beta-amyloid plaques in the brain” (J Med Chem, 2003).

How the values were obtained:
Mus musculus [1] = assay: Biodistribution of radioactivity in normal mice (ICR) kidney after 30 minutes of intravenous injection of [125I]-16(IMPY); type: ADME, organism-based; details: in vivo, 0.5 h
Method in brief: (§1)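 Male ICR mice, 2-3 months old, 20-30 g, under ether anesthesia, given 0.15 mL of 0.1% bovine serum albumin solution containing the [125I] tracer into the tail vein. Killed by cardiac excision at set times after injection. Organs removed and weighed, then gamma-counted. % dose per organ computed against diluted aliquots of the injected material.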

Mus musculus [2] = assay: Biodistribution of radioactivity in normal mice (ICR) kidney after 6 hours of intravenous injection of [125I]-16(IMPY); type: ADME, organism-based; details: in vivo; method in brief: as §1
Mus musculus [3] = assay: Biodistribution of radioactivity in normal mice (ICR) liver after 1 hour of intravenous injection of [125I]-16(IMPY); type: ADME, organism-based; details: in vivo; method in brief: as §1
Mus musculus [4] = assay: Biodistribution of radioactivity in normal mice (ICR) liver after 2 hours of intravenous injection of [125I]-16(IMPY); type: ADME, organism-based; details: in vivo; method in brief: as §1
Mus musculus [5] = assay: Biodistribution of radioactivity in normal mice (ICR) liver after 2 minutes of intravenous injection of [125I]-16(IMPY); type: ADME, organism-based; details: in vivo; method in brief: as §1
Mus musculus [6] = assay: Biodistribution of radioactivity in normal mice (ICR) liver after 24 hours of intravenous injection of [125I]-16(IMPY); type: ADME, organism-based; details: in vivo; method in brief: as §1
Mus musculus [7] = assay: Biodistribution of radioactivity in normal mice (ICR) liver after 30 minutes of intravenous injection of [125I]-16(IMPY); type: ADME, organism-based; details: in vivo, 0.5 h; method in brief: as §1
Mus musculus [8] = assay: Biodistribution of radioactivity in normal mice (ICR) liver after 6 hours of intravenous injection of [125I]-16(IMPY); type: ADME, organism-based; details: in vivo; method in brief: as §1
Mus musculus [9] = assay: Biodistribution of radioactivity in normal mice (ICR) lung after 1 hour of intravenous injection of [125I]-16(IMPY); type: ADME, organism-based; details: in vivo; method in brief: as §1
Mus musculus [10] = assay: Biodistribution of radioactivity in normal mice (ICR) lung after 2 hours of intravenous injection of [125I]-16(IMPY); type: ADME, organism-based; details: in vivo; method in brief: as §1
Mus musculus [11] = assay: Biodistribution of radioactivity in normal mice (ICR) lung after 2 minutes of intravenous injection of [125I]-16(IMPY); type: ADME, organism-based; details: in vivo; method in brief: as §1
Mus musculus [12] = assay: Biodistribution of radioactivity in normal mice (ICR) lung after 24 hours of intravenous injection of [125I]-16(IMPY); type: ADME, organism-based; details: in vivo; method in brief: as §1
Mus musculus [13] = assay: Biodistribution of radioactivity in normal mice (ICR) lung after 30 minutes of intravenous injection of [125I]-16(IMPY); type: ADME, organism-based; details: in vivo, 0.5 h; method in brief: as §1
Mus musculus [14] = assay: Biodistribution of radioactivity in normal mice (ICR) lung after 6 hours of intravenous injection of [125I]-16(IMPY); type: ADME, organism-based; details: in vivo; method in brief: as §1
Mus musculus [15] = assay: Biodistribution of radioactivity in normal mice (ICR) muscle after 1 hr of intravenous injection of [125I]-16(IMPY); type: ADME, organism-based, Muscle tissue; details: in vivo; method in brief: as §1
Mus musculus [16] = assay: Biodistribution of radioactivity in normal mice (ICR) muscle after 2 hours of intravenous injection of [125I]-16(IMPY); type: ADME, organism-based, Muscle tissue; details: in vivo; method in brief: as §1
Mus musculus [17] = assay: Biodistribution of radioactivity in normal mice (ICR) muscle after 2 minutes of intravenous injection of [125I]-16(IMPY); type: ADME, organism-based, Muscle tissue; details: in vivo; method in brief: as §1
Mus musculus [18] = assay: Biodistribution of radioactivity in normal mice (ICR) muscle after 24 hours of intravenous injection of [125I]-16(IMPY); type: ADME, organism-based, Muscle tissue; details: in vivo; method in brief: as §1
Mus musculus [19] = assay: Biodistribution of radioactivity in normal mice (ICR) muscle after 30 minutes of intravenous injection of [125I]-16(IMPY); type: ADME, organism-based, Muscle tissue; details: in vivo, 0.5 h; method in brief: as §1
Mus musculus [20] = assay: Biodistribution of radioactivity in normal mice (ICR) muscle after 6 hours of intravenous injection of [125I]-16(IMPY); type: ADME, organism-based, Muscle tissue; details: in vivo; method in brief: as §1
Mus musculus [21] = assay: Biodistribution of radioactivity in normal mice (ICR) skin after 1 hour of intravenous injection of [125I]-16(IMPY); type: ADME, organism-based, Zone of skin; details: in vivo; method in brief: as §1
Mus musculus [22] = assay: Biodistribution of radioactivity in normal mice (ICR) skin after 2 hours of intravenous injection of [125I]-16(IMPY); type: ADME, organism-based, Zone of skin; details: in vivo; method in brief: as §1
Mus musculus [23] = assay: Biodistribution of radioactivity in normal mice (ICR) skin after 2 minutes of intravenous injection of [125I]-16(IMPY); type: ADME, organism-based, Zone of skin; details: in vivo; method in brief: as §1
Mus musculus [24] = assay: Biodistribution of radioactivity in normal mice (ICR) skin after 24 hours of intravenous injection of [125I]-16(IMPY); type: ADME, organism-based, Zone of skin; details: in vivo; method in brief: as §1
Mus musculus [25] = assay: Biodistribution of radioactivity in normal mice (ICR) skin after 30 minutes of intravenous injection of [125I]-16(IMPY); type: ADME, organism-based, Zone of skin; details: in vivo, 0.5 h; method in brief: as §1
Mus musculus [26] = assay: Biodistribution of radioactivity in normal mice (ICR) skin after 6 hours of intravenous injection of [125I]-16(IMPY); type: ADME, organism-based, Zone of skin; details: in vivo; method in brief: as §1
Mus musculus [27] = assay: Biodistribution of radioactivity in normal mice (ICR) spleen after 1 hour of intravenous injection of [125I]-16(IMPY); type: ADME, organism-based; details: in vivo; method in brief: as §1

Dose/organ (Mus musculus [1]): 1.51%
Dose/organ (Mus musculus [2]): 0.25%
Dose/organ (Mus musculus [3]): 5.88%
Dose/organ (Mus musculus [4]): 2.9%
Dose/organ (Mus musculus [5]): 20.9%
Dose/organ (Mus musculus [6]): 0.61%
Dose/organ (Mus musculus [7]): 6.32%
Dose/organ (Mus musculus [8]): 1.54%
Dose/organ (Mus musculus [9]): 0.34%
Dose/organ (Mus musculus [10]): 0.2%
Dose/organ (Mus musculus [11]): 1.56%
Dose/organ (Mus musculus [12]): 0.05%
Dose/organ (Mus musculus [13]): 0.31%
Dose/organ (Mus musculus [14]): 0.12%
Dose/organ (Mus musculus [15]): 5.03%
Dose/organ (Mus musculus [16]): 2.96%
Dose/organ (Mus musculus [17]): 13.8%
Dose/organ (Mus musculus [18]): 0.27%
Dose/organ (Mus musculus [19]): 6.08%
Dose/organ (Mus musculus [20]): 1.46%
Dose/organ (Mus musculus [21]): 4.28%
Dose/organ (Mus musculus [22]): 3.14%
Dose/organ (Mus musculus [23]): 5.72%
Dose/organ (Mus musculus [24]): 0.22%
Dose/organ (Mus musculus [25]): 4.69%
Dose/organ (Mus musculus [26]): 2.19%
Dose/organ (Mus musculus [27]): 0.08%
SMILES: CN(C)c1ccc(-c2cn3cc(I)ccc3n2)cc1
